Reference: ChEMBL document CHEMBL1817588, “Design and synthesis of 1,3-biarylsulfanyl derivatives as new anti-breast cancer agents” (Bioorg Med Chem, 2011)
Activity calls are given as the source filed them. The calls are words filed in the database; no cut-off is given here.

Columns and labels:
Rattus norvegicus [1] = experiment: Antiimplantation activity in Sprague-Dawley albino rat at 20 mg/kg, po after 10 days; assay type: functional
In short: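 Sperm-positive adult Sprague-Dawley females (180–220 g) mated with proven-fertile males. Compounds given orally as a gum acacia suspension on days 1–5 post-coitum, 5–7 animals per group. Vehicle-only group served as control.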

Ishikawa [2] = experiment: Antiproliferative activity against human Ishikawa cells expressing estrogen receptor after 48 hrs by MTT assay; assay type: functional, cell-based
In short: (§1)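 Cells seeded at 1×10^4/well in DMEM with 10% FBS for 24 h at 37 °C, then exposed to compounds for 48 h. MTT (5 mg/mL) added for 4 h. Formazan dissolved in DMSO and absorbance read at 540 nm. Routine culture used DMEM with 10% FBS, 5% CO2, reduced to 2% FBS for growth inhibition.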

Bone [3] = experiment: Antiosteoporotic activity in Sprague-Dawley rat [45Ca] pre-labeled bone assessed as inhibition of PTH-induced bone resorption after 96 hrs
HEK293 [4] = experiment: Antiproliferative activity against human HEK293 cells after 48 hrs by MTT assay; assay type: cell-based; settings: HEK293, 48 h; in short: as §1
Rattus norvegicus [5] = experiment: Antiestrogenic activity in Sprague-Dawley rat assessed as inhibition of uterine weight gain administered as po daily once for 3 days relative to 17alpha-ethynylestradiol; assay type: functional
In short: (§2)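 Immature female Sprague-Dawley rats given oral dosing once daily for 3 days on days 28–30 of age. Antiestrogenic arm co-dosed ethynylestradiol 0.02 mg/kg in 10% ethanol-water. Autopsy 24 h after last dose (day 31). Uterus excised, blotted and weighed, with vaginal opening and cornification also scored. Inhibition computed as (E − T)×100/E versus ethynylestradiol alone. Estrogenic gain expressed as percent increase over vehicle control.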

Rattus norvegicus [6] = experiment: Estrogenic activity in Sprague-Dawley rat assessed as increase in uterine weight administered as po daily once for 3 days relative to control; assay type: functional; design: concentration or dose not given beside the values; in short: as §2
MDA-MB-231 = experiment: Antiproliferative activity against estrogen receptor-deficient human MDA-MB-231 cells […] after 48 hrs by MTT assay; assay type: functional, cell-based; settings: MDA-MB-231, 48 h; in short: as §1
Bone [7] = experiment: Antiosteoporotic activity in Sprague-Dawley rat [45Ca] pre-labeled bone assessed as inhibition of PTH-induced bone resorption after 96 hrs relative to control
MCF7 = experiment: Antiproliferative activity against human MCF7 cells expressing estrogen receptor after 48 hrs by MTT assay; assay type: functional, cell-based; settings: MCF7, 48 h; in short: as §1
Rattus norvegicus [8] = organism: Rattus norvegicus; experiment: Displacement of [3H]-estradiol from estrogen receptor in rat uteri after 18 hrs by scintillation counting relative to 17beta-estradiol
In short: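 Cytosol from uteri of immature 20–21-day-old rats, in TEA buffer pH 7.4 (10 mM Tris, 1.5 mM EDTA, 0.02% azide). Incubated in triplicate with fixed 3H-estradiol ± competitor (DMF ≤5% final) for 18 h at 4 °C. Free ligand removed with dextran-coated charcoal (15 min, 800g 10 min), then supernatant counted. RBA taken at 50% inhibition from the bound-versus-log concentration plot.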

Bone marrow cell [9] = experiment: Osteoclastogenesis activity in BALB/c mouse bone marrow cells assessed as inhibition of MCSF-induced TRAP gene expression at 1 uM after 7 days by RT-PCR analysis; assay type: functional, cell-based
In short: (§3)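 Bone marrow from long bones of 4–6-week-old Balb/c mice, plated overnight in α-MEM with 10% FBS and M-CSF. Nonadherent cells then cultured with RANKL 50 ng/ml and M-CSF 10 ng/ml plus test agent 1 µM, medium changed every 2 d for 7 d. TRAP and RANK mRNA measured by qPCR after Trizol RNA extraction, expressed as fold change over vehicle.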

Bone marrow cell [10] = experiment: Osteoclastogenesis activity in BALB/c mouse bone marrow cells assessed as inhibition of RANK-induced RANK gene expression at 1 uM after 7 days by RT-PCR analysis; assay type: functional, cell-based; in short: as §3
Bone marrow cell [11] = experiment: Osteoclastogenesis activity in BALB/c mouse bone marrow cells assessed as inhibition of MCSF-induced RANK gene expression at 1 uM after 7 days by RT-PCR analysis; assay type: functional, cell-based; in short: as §3
Bone marrow cell [12] = experiment: Osteoclastogenesis activity in BALB/c mouse bone marrow cells assessed as inhibition of RANK-induced TRAP gene expression at 1 uM after 7 days by RT-PCR analysis; assay type: functional, cell-based; in short: as §3
HEK293 [13] = experiment: Antiproliferative activity against human HEK293 cells at 50 uM after 48 hrs by MTT assay; assay type: cell-based; settings: hek293, 48 h
Ishikawa [14] = experiment: Antiproliferative activity against human Ishikawa cells expressing estrogen receptor at 50 uM after 48 hrs by MTT assay; assay type: functional, cell-based

IC50 (MDA-MB-231)	IC50 (MCF7)	RBA (Rattus norvegicus [8])	SMILES	Activity (Rattus norvegicus [1])	IC50 (Ishikawa [2])	T/C (Bone [3])	IC50 (HEK293 [4])	inhibition (INH) (Rattus norvegicus [5])	Activity (Rattus norvegicus [6])	inhibition (INH) (Bone [7])	inhibition (Bone marrow cell [9])	inhibition (Bone marrow cell [10])	inhibition (Bone marrow cell [11])	inhibition (Bone marrow cell [12])	Activity (HEK293 [13])	Activity (Ishikawa [14])
> 50 µM	27 µM	0.191%	CCSC(CC(=O)c1ccc(OCCN2CCCC2)cc1)c1ccccc1 (centres undefined)	100%	> 50 µM	0.963	29.2 µM	9%	152%	3.7%						
27 µM	28.6 µM	0.67%	O=C(CC(Sc1ccc(O)cc1)c1ccccc1)c1ccc(OCCN2CCCC2)cc1 (centres undefined)	60%	16 µM	0.902	27.5 µM	18%	101%	9.8%						
34 µM	21 µM	2.67%	COc1ccc(C(CC(=O)c2ccccc2)Sc2ccccc2)cc1 (centres undefined)	inactive	26 µM	0.784		18%	192%	21.6%	Active	Active	Active	Active		
57 µM	24 µM	1.25%	O=C(CC(Sc1ccccc1)c1ccccc1)c1ccccc1 (centres undefined)	inactive	20 µM	0.562		16%	185%	43.8%	Active	Active	Active	Active		
27 µM	> 50 µM	0.157%	CN(C)CCOc1ccc(C(=O)CC(Sc2ccccc2)c2ccccc2)cc1 (centres undefined)	inactive	20 µM	0.863		12%	174%	13.7%					Non-toxic	
> 50 µM	25 µM	5.15%	O=C(CC(Sc1ccc(O)cc1)c1ccc(O)cc1)c1ccc(OCCN2CCCC2)cc1 (centres undefined)	inactive	17.3 µM	0.934	28.7 µM	24%	111%	6.6%						
40.2 µM	32.8 µM	0.175%	CCSC(CC(=O)c1ccc(OCCN2CCCCC2)cc1)c1ccccc1 (centres undefined)	inactive	28.5 µM	0.947		7%	134%	5.5%					Non-toxic	
28 µM	> 50 µM	0.245%	Cc1ccc(SC(CC(=O)c2ccc(OCCN(C)C)cc2)c2ccccc2)cc1 (centres undefined)	inactive		0.845		8%	76%	15.5%					Non-toxic	inactive
16.5 µM	9.6 µM	5.27%	O=C(CC(Sc1ccc(O)cc1)c1ccccc1)c1ccc(OCCN2CCCCC2)cc1 (centres undefined)	100%	16.2 µM	0.787	75.2 µM	34%	58%	21.3%						
28 µM	18 µM		COc1ccc(C(=O)CC(Sc2ccc(C)cc2)c2ccc(OC)cc2)cc1 (centres undefined)												Non-toxic	inactive
31 µM	17 µM	2.21%	COc1ccc(C(=O)CC(Sc2ccccc2)c2ccc(OC)cc2)cc1 (centres undefined)	inactive	16 µM	0.61	38.2 µM	16%	187%	39%	Active	Active	Active	Active		
38 µM	27 µM	0.246%	CCSC(CC(=O)c1ccc(OCCN(C)C)cc1)c1ccccc1 (centres undefined)	inactive		0.944	32.8 µM	4%	212%	5.6%						inactive
19 µM	12.2 µM	4.47%	O=C(CC(Sc1ccc(O)cc1)c1cccc(O)c1)c1ccc(OCCN2CCCCC2)cc1 (centres undefined)	100%	17 µM	0.812	65.8 µM	31%	79%	18.8%						
